Source: PubChem BioAssay (several laboratories)
Cl transport mod – modulates chloride dependent transport by human KCC2. KCC2 cells, thallium flux FluoZin-2 fluorescence. B-score of Tl+ flux slope (higher = more flux/activation; lower = inhibition) at 10 µM. actives 2.2% (n = 190,000). AID 1456;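 active = thallium flux slope and its plate-corrected score both differing from the plate sample mean at a set confidence after two filtering rounds, in either direction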;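 also: slope of fluorescence scaled to starting intensity during 10 to 20 s after thallium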
KCNQ1 pot – potentiates or activates the human KCNQ1 potassium channel; CHO-K1 KCNQ1, thallium flux FluxOR fluorescence; stronger effect = higher value; actives 0.35% (n = 310,000); B-score at 10 µM; P51787;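 active = fluorescence ratio B-score, a plate-corrected score, at least three library SD, with initial intensity B-score within 5 SD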
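System: Stable KCNQ1 CHO-K1 line | Incubation: 90 min dye loading and 20 min compound exposure, both at room temperature | Measure: Ratio B score | Medium: Assay buffer for compound exposure, DMSO matched across wells | Compound dosing: Single-concentration screen | Probe or stimulus: K+/Tl+ depolarizing stimulus | Measured by: Kinetic FluxOR fluorescence, 10 s baseline plus 110 s post-stimulus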
hERG protect – hERG (human) protection from proarrhythmic block. actives 0.51% (n = 310,000). activation (rescue from dofetilide block), less the hit threshold, % at 10 µM. Q12809. CHO-hERG, FluxOR thallium flux, dofetilide IC70 present. AID 1511;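 active = activation above the mean of controls blocked by dofetilide plus 5 SD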;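 also: thallium influx through hERG after potassium depolarization seen as dye fluorescence rise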
Target sequence (Q12809 whole entry, looked up): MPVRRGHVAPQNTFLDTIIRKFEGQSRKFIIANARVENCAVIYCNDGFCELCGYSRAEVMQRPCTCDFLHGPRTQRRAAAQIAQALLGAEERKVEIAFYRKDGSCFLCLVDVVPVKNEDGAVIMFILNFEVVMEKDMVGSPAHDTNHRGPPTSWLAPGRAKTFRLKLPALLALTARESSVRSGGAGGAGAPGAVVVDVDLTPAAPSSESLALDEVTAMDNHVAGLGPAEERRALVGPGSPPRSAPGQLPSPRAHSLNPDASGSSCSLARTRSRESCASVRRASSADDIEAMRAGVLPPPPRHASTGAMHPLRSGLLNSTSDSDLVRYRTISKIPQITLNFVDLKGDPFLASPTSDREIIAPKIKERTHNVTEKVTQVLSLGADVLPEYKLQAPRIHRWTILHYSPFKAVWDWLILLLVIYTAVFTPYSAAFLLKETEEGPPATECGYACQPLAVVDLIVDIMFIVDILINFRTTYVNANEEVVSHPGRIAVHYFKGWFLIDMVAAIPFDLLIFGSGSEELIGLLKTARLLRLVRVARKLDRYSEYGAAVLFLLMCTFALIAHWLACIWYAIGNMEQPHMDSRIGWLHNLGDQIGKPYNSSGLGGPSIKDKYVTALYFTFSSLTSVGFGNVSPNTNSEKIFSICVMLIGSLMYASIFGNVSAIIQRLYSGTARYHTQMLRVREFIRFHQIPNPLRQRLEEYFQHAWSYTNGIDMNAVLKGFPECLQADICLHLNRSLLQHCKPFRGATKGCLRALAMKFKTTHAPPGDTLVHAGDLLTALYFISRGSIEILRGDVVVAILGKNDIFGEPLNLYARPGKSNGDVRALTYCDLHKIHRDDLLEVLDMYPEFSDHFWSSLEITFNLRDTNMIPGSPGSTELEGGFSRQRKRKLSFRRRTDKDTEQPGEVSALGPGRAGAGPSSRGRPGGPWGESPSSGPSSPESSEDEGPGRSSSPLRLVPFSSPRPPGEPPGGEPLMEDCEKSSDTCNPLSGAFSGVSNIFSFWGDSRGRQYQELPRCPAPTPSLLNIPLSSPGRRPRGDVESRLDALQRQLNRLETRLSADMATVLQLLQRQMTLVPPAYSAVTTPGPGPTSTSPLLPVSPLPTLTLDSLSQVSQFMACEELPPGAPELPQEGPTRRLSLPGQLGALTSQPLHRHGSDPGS
KCNK3 block – human KCNK3 channel inhibition, primary screen; O14649; CHO-KCNK3 thallium flux, FluxOR fluorescence; stronger effect = lower value; B-score at 10 µM; actives 0.84% (n = 340,000);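 active = B-score under library mean minus 4 SD, starting fluorescence ratio at most library mean plus 5 SD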;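 also: more negative B-score means stronger inhibition of thallium flux through KCNK3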
KCNK9 inh – inhibitors of human KCNK9 two-pore domain potassium channel | HEK293 KCNK9, FluxOR thallium flux fluorescence; stronger effect = lower value | actives 1.2% (n = 310,000) | B-score at 10 µM;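 active = ratio B-score over 3 SD below the library mean, with starting fluorescence within 5 SD of its mean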;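 also: negative B-score means less thallium flux so channel inhibition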
KCNQ1 inh – inhibitors of human KCNQ1 potassium channel | actives 1.3% (n = 310,000) | CHO-K1 KCNQ1, FluxOR thallium flux fluorescence; stronger effect = higher value | AID 2642 | B-score at 10 µM;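 active = compounds whose thallium flux B-score, printed positive for inhibition, exceeds three library SD while starting fluorescence stays within three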;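 also: channel opened by potassium depolarization with thallium stimulus after 20 min compound exposure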
KCC2 sec1 – KCC2 (human) modulation, secondary assay | normalised thallium flux (F/F0 slope) at 10 µM | actives 15% (n = 3,700) | HEK293-KCC2, thallium flux, FluoZin2 fluorescence; stronger effect = higher value | AID 1713 | shares compounds with Cl transport mod;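 active = thallium flux slope above the same plate's solvent-only control mean plus 3 SD; inconclusive = the two replicate wells disagree; inactive = no significant difference from solvent-only control wells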
KCC2 bumet counter – thallium flux despite bumetanide block in KCC2 cells, secondary assay 3 | normalized thallium flux at 10 µM | shares compounds with Cl transport mod | actives 49% (n = 3,700) | HEK293-KCC2 + bumetanide/ouabain, thallium flux FluoZin2; stronger effect = higher value;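 active = thallium entry rate above the same plate's blocked-transporter control wells by more than 3 SD; inconclusive = the two repeat wells disagree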;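 also: raw slope of fluorescence over initial fluorescence between 10 and 20 s after thallium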
KCC2 sec2 – confirmation of human KCC2 transport modulators | normalized thallium flux at 10 µM | shares compounds with Cl transport mod | HEK293-KCC2, thallium flux FluoZin2 fluorescence; actives lie on both sides; F/F0 rise rate, 10–20 s post-thallium | actives 23% (n = 3,700);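 active = thallium flux slope more than 3 SD above or below the plate's solvent-only control mean, mostly below; inconclusive = the two repeat wells disagreed; inactive = no significant shift from solvent-only controls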
HEK293 Tl flux – acts in parental HEK cells, KCC2 counter-screen; thallium flux rate (normalised fluorescence) at 10 µM; HEK293 parental cells, thallium flux FluoZin2, ouabain; baseline-ratio fluorescence slope, 10–20 s after thallium; shares compounds with Cl transport mod; actives 46% (n = 3,700); AID 1716;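 active = thallium flux rate significantly above the same plate's solvent-only control wells, beyond their mean plus 3 SD; inconclusive = the two replicate wells gave conflicting results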
KCC2 retest ouab – KCC2 (human) modulation, ouabain retest; shares compounds with Cl transport mod; HEK293-KCC2, thallium flux FluoZin2 fluorescence; bidirectional: low = inhibitor, high = activator; raw Tl+ flux slope (below DMSO = inhibition, above = activation) at 10 µM; actives 48% (n = 3,700); AID 1717;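 active = thallium flux slope beyond 3 SD from same-plate DMSO control mean in most replicates, usually higher, sometimes lower; inconclusive = repeat tests gave conflicting results; inactive = no significant difference from controls in most replicates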;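 also: slope of initial-normalized fluorescence between seconds 10 and 20 after thallium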
HEK counter2 – counter-screen for KCC2 modulators: effect in parental HEK293 cells; shares compounds with Cl transport mod; thallium flux FluoZin-2 fluorescence slope; thallium flux slope at 10 µM; actives 33% (n = 3,700); AID 1718;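 active = thallium flux slope above the same plate's solvent-control mean plus 3 SD in both duplicate wells; inconclusive = duplicate wells that disagreed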;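 also: run without ouabain in cells lacking the KCC2 cotransporter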
Of the large screens only hits and unclear results are named; the others gave an inactive call (follow-up assays come after a bar, where shown). An excerpt weighted towards active compounds, which were near 4.1% of everything screened.

CCOc1cc(/C=C2\N=C(SC)SC2=O)cc([N+](=O)[O-])c1OC(C)=O	KCNQ1 inh 12 (no result: Cl transport mod) | KCC2 sec1 inconclusive | KCC2 bumet counter 0.0056 | KCC2 sec2 inconclusive | HEK293 Tl flux inactive | KCC2 retest ouab inactive | HEK counter2 inactive
Cc1ccc2cccc(OCC(=O)Nc3ccc4c(c3)OCO4)c2n1	Cl transport mod -5.94 | KCC2 sec1 inconclusive | KCC2 bumet counter inactive | KCC2 sec2 inactive | HEK293 Tl flux inactive | KCC2 retest ouab 0.0139 | HEK counter2 inactive
CN(Cc1ccccc1)S(=O)(=O)c1csc(C(N)=O)c1	none (no result: Cl transport mod)
Cc1cc(SCC(=O)N/N=C/c2ccc(O)c(O)c2)nc2ccccc12	none (no result: Cl transport mod)
C=C(C)Cn1c(CCCNC(=O)CC)nc2ccccc21	Cl transport mod -4.97 | KCC2 sec1 inactive | KCC2 bumet counter inactive | KCC2 sec2 inactive | HEK293 Tl flux inactive | KCC2 retest ouab inactive | HEK counter2 inactive
O=C(Cn1nnc(-c2ccccc2)n1)N1CCCCC1	none (no result: Cl transport mod)
Cc1ccc(C(=O)Nc2nc(=O)n(C)s2)cc1	none
COCCNC(=S)N/N=C(\C)c1ccc(Cl)s1	Cl transport mod 32.5 | KCC2 sec1 0.0142 | KCC2 bumet counter 0.06 | KCC2 sec2 inactive | HEK293 Tl flux 0.0196 | KCC2 retest ouab 0.0391 | HEK counter2 0.012
CC(C)C(=O)Nc1ccc(NC(=O)c2ccc(COc3ccccc3)cc2)cc1	none (no result: Cl transport mod)
CCCCCCC(=O)NNC(=O)c1c(O)c2ccccc2n(CC)c1=O	Cl transport mod 5.6 | KCC2 sec1 inactive | KCC2 bumet counter 0.017 | KCC2 sec2 inactive | HEK293 Tl flux 0.017 | KCC2 retest ouab 0.025 | HEK counter2 0.016
CN(Cc1ccccc1)c1nc2nonc2nc1N1CCCC(CN2CCCC2=O)C1 (stereo not drawn)	Cl transport mod -5.43 | KCC2 sec1 inactive | KCC2 bumet counter inactive | KCC2 sec2 0.0188 | HEK293 Tl flux inactive | KCC2 retest ouab inactive | HEK counter2 inactive
Cc1ccc(C(=O)C(C)OC(=O)CNS(=O)(=O)c2ccc(C)cc2)cc1 (stereo not drawn)	none (no result: Cl transport mod, KCNQ1 pot, hERG protect, KCNK9 inh, KCNQ1 inh)
S=c1[nH]c2ccccc2n2cccc12	Cl transport mod 22 | KCC2 sec1 0.017 | KCC2 bumet counter 0.087 | KCC2 sec2 inconclusive | HEK293 Tl flux 0.028 | KCC2 retest ouab 0.048 | HEK counter2 0.018
CCOC(=O)N1CCN(C(=O)c2cc(COc3cccc(C(F)(F)F)c3)on2)CC1	none (no result: Cl transport mod)
Cc1nc(SCc2ccccc2)c([N+](=O)[O-])[nH]1	Cl transport mod -5.2 | KCC2 sec1 inactive | KCC2 bumet counter inactive | KCC2 sec2 0.027 | HEK293 Tl flux inactive | KCC2 retest ouab 0.014 | HEK counter2 inactive
CC(C)Cn1c(-c2ccc(Br)o2)n[nH]c1=S	Cl transport mod 12 | KCC2 sec1 0.018 | KCC2 bumet counter 0.04 | KCC2 sec2 inactive | HEK293 Tl flux 0.019 | KCC2 retest ouab 0.032 | HEK counter2 0.012
Cn1nc(C(=O)Nc2nc3ccc(S(C)(=O)=O)cc3s2)ccc1=O	Cl transport mod 4.66 | KCC2 sec1 inactive | KCC2 bumet counter 0.0207 | KCC2 sec2 inactive | HEK293 Tl flux 0.0132 | KCC2 retest ouab inactive | HEK counter2 inconclusive
Cc1ccc(-n2ncc(C(=O)Nc3cc(Cl)ccc3Cl)c2C2CCNCC2)cc1	none
CCn1c(-c2cc(-c3ccc(C)cc3)nc3ccccc23)n[nH]c1=S	Cl transport mod 7.9 | KCC2 sec1 inconclusive | KCC2 bumet counter 0.049 | KCC2 sec2 inactive | HEK293 Tl flux 0.015 | KCC2 retest ouab 0.039 | HEK counter2 0.017
CCN(CCCn1c(=S)[nH]c2ncccc2c1=O)c1ccccc1	Cl transport mod 78, hERG protect 38 | KCC2 sec1 0.019 | KCC2 bumet counter 0.14 | KCC2 sec2 inactive | HEK293 Tl flux 0.12 | KCC2 retest ouab 0.12 | HEK counter2 0.023
COC(=O)C(Cc1ccc(O)cc1)NC(=O)c1ccccc1 (stereo not drawn)	none (no result: Cl transport mod)
CCOC(=O)C1CN(S(=O)(=O)c2ccc(C)cc2)c2ccccc2O1 (stereo not drawn)	none (no result: Cl transport mod)
Cc1ccc(Cn2nnc3c(=O)n(CC(=O)OCc4ccccc4)cnc32)cc1	none
O=C(O)COc1ccccc1/C=N/NC(=O)COc1ccc(-c2ccccc2)cc1	none
CC(C)(C)c1ccc(CNC(=O)c2ccc3c(c2)NC(=O)CO3)cc1	none
CC1CCN(S(=O)(=O)c2ccc3[nH]c(=O)[nH]c3c2)CC1	none (no result: Cl transport mod)
COc1ccc(N(CC(=O)NCCSCc2ccc(C)cc2)S(=O)(=O)c2ccccc2)cc1	none (no result: Cl transport mod)
CCN(CC(=O)Nc1ccc(NC(C)=O)cc1)C(=O)c1ccccc1SCc1c(C)noc1C	none (no result: Cl transport mod)
COc1cc(OC)c(OC)cc1/C=N/N(C)c1ccccc1	none
Clc1ccc2nc(C3CCN(Cc4nnnn4C4CCCCC4)CC3)[nH]c2c1	Cl transport mod -4.4 | KCC2 sec1 inactive | KCC2 bumet counter inactive | KCC2 sec2 inactive | HEK293 Tl flux inactive | KCC2 retest ouab inconclusive | HEK counter2 inactive
Cc1ccc2c(c1)N(C(=O)CCC(=O)NCc1cccc(F)c1)CCO2	none (no result: Cl transport mod)
O=C(COC(=O)Cc1n[nH]c(=O)c2ccccc12)Nc1c(Cl)cccc1C(F)(F)F	none (no result: Cl transport mod)
O=C(OCC#Cc1c(COC(=O)c2ccccc2)nnn1Cc1ccccc1)c1ccccc1	Cl transport mod 1.8 | KCC2 sec1 inactive | KCC2 bumet counter inactive | KCC2 sec2 inactive | HEK293 Tl flux inactive | KCC2 retest ouab inactive | HEK counter2 inactive
Cc1ccccc1CSCCNS(C)(=O)=O	none (no result: Cl transport mod) | KCC2 sec1 inactive | KCC2 bumet counter inactive | KCC2 sec2 inactive | HEK293 Tl flux inactive | KCC2 retest ouab inactive | HEK counter2 inactive
O=C(Nc1nnc(C2CC2)o1)c1ccc(S(=O)(=O)N2CCCc3ccccc32)cc1	Cl transport mod 4.4 | KCC2 sec1 0.012 | KCC2 bumet counter 0.025 | KCC2 sec2 inactive | HEK293 Tl flux 0.012 | KCC2 retest ouab inconclusive | HEK counter2 inactive
